Here are results for one molecule from ChEMBL document CHEMBL4020760, “Discovery of a Small Molecule Probe That Post-Translationally Stabilizes the Survival Motor Neuron Protein for the Treatment of Spinal Muscular Atrophy” (J Med Chem, 2017).

The structures appear in SMILES notation. The source made the active and inactive calls. No cut-off for these calls is given here. Some results are limits rather than exact numbers.

A short description of series [1]: Fraction unbound in mouse plasma. The class given is ADME, cell-free. In a few lines: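 Plasma protein binding measured in mouse and human plasma and expressed as percent free.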
A short description of series [2]: Half life in mouse liver microsomes. The series is classed as ADME, microsome. The following applies: liver microsomes. The gist of the method: (§1)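 Compound stability in mouse and human liver microsomes, expressed as half-life in min.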
Background: Liver microsomes are vesicles of endoplasmic reticulum, rich in cytochrome P450 enzymes.

In series [3] the target is Survival motor neuron protein (Homo sapiens) (UniProt Q16637). Kind of series: Stabilization of SMN protein in 3813T fibroblasts derived from human SMA patient assessed as increase in SMN protein level after 48 hrs by SDS-PAGE and immunoblot. The gist of the method:
(§2)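 hTERT-immortalized SMA patient 3813T fibroblasts seeded at 6000/well, next day dosed for 48 h at indicated concentrations, 0.1% DMSO. Lysed in boiling buffer (150 mM NaCl, 10 mM Tris pH 8.0, 2% SDS), run on 10% SDS-PAGE, SMN immunoblotted, normalized to tubulin or actin as fold over DMSO; one-way ANOVA with Dunnett.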
(A western blot detects proteins with antibodies after separation by electrophoresis.)

Series [4] has the same target. The experiment in a line: Stabilization of SMN protein in 3813T fibroblasts derived from human SMA patient assessed as increase in SMN protein level at 2 uM after 48 hrs by SDS-PAGE and immunoblot. The gist of the method: as §2
Series [5] deals with Plasma. Kind of series: Cmax in mouse plasma at 20 mg/kg, ip. The note with it: in vivo. The series is classed as ADME, organism-based. Also noted: dose 20 mg/kg, route intraperitoneal.
The test system of series [6] is Plasma. The experiment in a line: Cmax in mouse plasma at 20 mg/kg, po. Also noted: dose 20 mg/kg, route oral. The class given is ADME, organism-based. The following applies: in vivo.
Series [7] can be described thus: Drug degradation in 0.1 to 1 N HCL after 1 to 24 hrs by LC-MS method. The gist of the method:
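Compound held in 0.1 N and 1 N HCl at 37 °C for 24 h; aliquots taken at 1, 2, 4, 6 and 24 h and analysed by LCMS for percent degradation.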

Series [8] relates to Plasma. Kind of series: AUC (0 to 24 hrs) in mouse plasma at 20 mg/kg, ip. The series is classed as ADME, organism-based. Also noted: dose 20 mg/kg, time < 24 hr, route intraperitoneal. The note with it: in vivo.
Series [9] is described as follows: AUC (0 to 24 hrs) in mouse brain at 20 mg/kg, ip. The class given is ADME, organism-based. Details: time < 24 hr, dose 20 mg/kg, route intraperitoneal.
In series [10] the test system is Plasma. Kind of series: Tmax in mouse plasma at 20 mg/kg, po. The class given is ADME, organism-based. The following applies: in vivo.
Series [11] deals with Plasma. The experiment in a line: Half life in mouse plasma at 20 mg/kg, ip. The series is classed as ADME, organism-based. The following applies: in vivo.
Series [12] has as its system Plasma. The experiment in a line: Half life in mouse plasma at 20 mg/kg, po. The series is classed as ADME, organism-based. The following applies: in vivo.
Series [13] has as its system HEK293. Kind of series: Effect on human luciferase-tagged SMN mRNA expressed in HEK293 cells assessed as SMN exon 7 included transcript at 1 and 10 uM after 24 hrs by qRT-PCR relative to GAPDH mRNA expression. The class given is cell-based. The gist of the method:
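SMN2-luciferase reporter cells treated with compound; total RNA isolated with Trizol, DNase I treated and reverse transcribed. SYBR Green qPCR for SMN exon 7-included and full-length transcripts, with GAPDH as reference.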

For series [14], the system named is HEK293. Kind of series: Effect on basal level of polyubiquitinated protein in HEK293 cells at 1 and 10 uM incubated for 2 hrs by SDS-PAGE analysis. The class given is cell-based. The following applies: human, hek293, 2 h. In a few lines:
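HEK293 cells pretreated 2 h with test compound or MG-132 (1 and 10 μM), then DMSO or cycloheximide (10 μM) added and incubated a further 6 h; final DMSO 0.2%. Lysates run on 4–15% gradient SDS-PAGE; anti-ubiquitin blot for polyubiquitinated proteins, tubulin as loading control.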

Another series has as its system Liver. The experiment in a line: Half life in human liver microsomes. The series is classed as ADME, microsome. In a few lines:
as §1

Series [15] has as its system HEK293. Kind of series: Effect on luciferase expression in human HEK293 cells expressing SV40 promoter at 10 to 30 uM after 24 hrs by luciferase reporter gene assay. The class given is ADME, cell-based. The following applies: hek293, 24 h. (A reporter such as luciferase makes a cellular process visible.)
For the next series, the species on record is Oryctolagus cuniculus. Kind of series: Effect on proteasome in rabbit reticulocyte lysates assessed as MBP-HPV-16 E6-mediated p53 degradation at 10 and 30 uM incubated for 30 mins prior to MBP-E6 addition by Western blot analysis. In a few lines: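 Purified p53 and MBP-HPV16 E6. E6 (0.1 μM) or buffer then added for 2 h at 25 °C, stopped at 75 °C. p53 read by 10% SDS-PAGE/Western (PAb1801).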

Series [16] concerns HEK293. The experiment in a line: Effect on LC3-2 level in HEK293 cells at 10 uM after 8 hrs by immunoblot analysis. The series is classed as functional, cell-based. The following applies: Homo sapiens. In a few lines:
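HEK293 cells exposed 8 h to DMSO, compound or chloroquine; LC3 and p62 assessed by immunoblot.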

Series [17] deals with Survival motor neuron protein (Homo sapiens) (UniProt Q16637). Kind of series: Stabilization of human luc fused SMN protein expressed in HEK293 cells at 10 uM after 24 hrs in presence of 10 uM cycloheximide by luciferase reporter gene assay. The series is classed as cell-based. The gist of the method:
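SMN2-luciferase reporter cells were maintained in high-glucose DMEM with 10% FBS, Pen/Strep and hygromycin at 37 °C. They were treated at the same time with cycloheximide (10 μM), to block protein synthesis, and with compound or DMSO. Cells were lysed at set time points, and SMN2-luc (firefly) and Renilla-luc activities were read by dual-luciferase assay.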

A further series has as its target CYP2C9 (Homo sapiens, UniProt P11712). Kind of series: Inhibition of CYP2C9 (unknown origin) at 10 uM. The series is classed as ADME.
Another series has as its target CYP2D6 (Homo sapiens, UniProt P10635). Kind of series: Inhibition of CYP2D6 (unknown origin) at 10 uM. The class given is ADME.
Series [18] concerns the target Voltage-gated inwardly rectifying potassium channel KCNH2 (Homo sapiens, UniProt Q12809). The experiment in a line: Inhibition of human ERG at 10 uM.
Series [19] deals with Survival motor neuron protein (Homo sapiens) (UniProt Q16637). The experiment in a line: Stabilization of human SMN protein expressed in HEK293 cells expressing SMN2 promoter assessed as additive effect on SMN stabilization in presence of 0.1: 0.1 to 10:10 ratio of LDN-75654 to compound after 24 hrs by luciferase reporter gene assay. The series is classed as cell-based. In a few lines: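 SMN2 reporter cells exposed 24 h to the two compounds alone or combined at constant ratio, DMSO held at 0.2%, and SMN-luc read. Theoretical additive effect taken as the sum of the single-agent activities.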

Series [20] has the same target. Kind of series: Stabilization of SMN protein in 3813T fibroblasts derived from human SMA patient assessed as increase in SMN protein level after 48 hrs by SDS-PAGE and immunoblot.

Sequence of Survival motor neuron protein (Homo sapiens) (Q16637 whole entry, the tested form may be a part): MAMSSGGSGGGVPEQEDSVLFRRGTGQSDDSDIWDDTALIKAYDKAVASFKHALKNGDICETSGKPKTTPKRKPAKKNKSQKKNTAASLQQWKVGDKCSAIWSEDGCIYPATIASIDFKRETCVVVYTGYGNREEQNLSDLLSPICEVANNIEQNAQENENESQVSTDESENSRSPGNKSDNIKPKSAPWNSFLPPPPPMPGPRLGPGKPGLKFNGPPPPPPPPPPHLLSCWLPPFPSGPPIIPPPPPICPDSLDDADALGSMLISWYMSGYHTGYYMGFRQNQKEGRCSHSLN
Sequence of CYP2D6 (P10635 whole entry): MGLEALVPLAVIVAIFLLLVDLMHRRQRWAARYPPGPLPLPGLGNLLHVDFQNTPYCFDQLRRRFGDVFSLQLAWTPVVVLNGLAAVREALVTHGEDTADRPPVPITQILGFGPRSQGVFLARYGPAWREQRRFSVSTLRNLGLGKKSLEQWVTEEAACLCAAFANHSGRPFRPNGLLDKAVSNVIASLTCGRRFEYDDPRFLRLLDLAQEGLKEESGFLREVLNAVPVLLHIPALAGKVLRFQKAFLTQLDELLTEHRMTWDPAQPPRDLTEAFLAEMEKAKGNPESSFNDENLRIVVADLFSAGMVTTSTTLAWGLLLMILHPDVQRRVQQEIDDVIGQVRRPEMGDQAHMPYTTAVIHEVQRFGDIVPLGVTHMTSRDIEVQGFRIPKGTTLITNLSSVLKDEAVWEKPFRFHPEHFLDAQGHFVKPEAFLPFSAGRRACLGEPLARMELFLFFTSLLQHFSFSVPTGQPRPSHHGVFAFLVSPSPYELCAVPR
Sequence of Voltage-gated inwardly rectifying potassium channel KCNH2 (Q12809 whole entry): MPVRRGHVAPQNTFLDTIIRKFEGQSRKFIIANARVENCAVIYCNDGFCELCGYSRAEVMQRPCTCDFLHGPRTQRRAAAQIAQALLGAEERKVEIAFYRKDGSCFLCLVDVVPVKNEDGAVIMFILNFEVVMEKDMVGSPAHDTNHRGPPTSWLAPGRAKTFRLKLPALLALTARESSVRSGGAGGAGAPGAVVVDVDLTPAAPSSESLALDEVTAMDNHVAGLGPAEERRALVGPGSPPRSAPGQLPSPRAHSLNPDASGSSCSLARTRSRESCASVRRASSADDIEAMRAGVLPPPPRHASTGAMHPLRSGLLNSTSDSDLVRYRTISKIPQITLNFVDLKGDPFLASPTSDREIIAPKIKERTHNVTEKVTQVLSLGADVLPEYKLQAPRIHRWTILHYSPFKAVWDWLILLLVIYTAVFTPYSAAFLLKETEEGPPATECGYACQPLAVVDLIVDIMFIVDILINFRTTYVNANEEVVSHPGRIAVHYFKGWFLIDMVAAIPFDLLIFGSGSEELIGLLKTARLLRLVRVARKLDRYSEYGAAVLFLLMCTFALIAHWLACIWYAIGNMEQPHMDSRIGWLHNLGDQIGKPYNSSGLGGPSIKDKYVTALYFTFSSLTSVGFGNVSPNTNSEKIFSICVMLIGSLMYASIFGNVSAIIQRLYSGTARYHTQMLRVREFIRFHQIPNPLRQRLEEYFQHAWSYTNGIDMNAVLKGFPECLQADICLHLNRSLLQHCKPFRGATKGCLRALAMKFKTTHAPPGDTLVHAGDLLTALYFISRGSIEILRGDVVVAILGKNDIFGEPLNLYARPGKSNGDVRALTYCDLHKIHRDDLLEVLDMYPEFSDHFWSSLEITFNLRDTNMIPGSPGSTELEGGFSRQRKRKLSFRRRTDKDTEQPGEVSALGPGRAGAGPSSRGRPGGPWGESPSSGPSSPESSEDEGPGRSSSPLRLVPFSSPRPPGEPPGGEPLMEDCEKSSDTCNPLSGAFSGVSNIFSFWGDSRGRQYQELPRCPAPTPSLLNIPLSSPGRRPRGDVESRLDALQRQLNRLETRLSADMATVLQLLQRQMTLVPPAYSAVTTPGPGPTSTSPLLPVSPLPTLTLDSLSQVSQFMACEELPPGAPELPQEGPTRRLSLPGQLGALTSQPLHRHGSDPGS
Sequence of CYP2C9 (P11712 whole entry): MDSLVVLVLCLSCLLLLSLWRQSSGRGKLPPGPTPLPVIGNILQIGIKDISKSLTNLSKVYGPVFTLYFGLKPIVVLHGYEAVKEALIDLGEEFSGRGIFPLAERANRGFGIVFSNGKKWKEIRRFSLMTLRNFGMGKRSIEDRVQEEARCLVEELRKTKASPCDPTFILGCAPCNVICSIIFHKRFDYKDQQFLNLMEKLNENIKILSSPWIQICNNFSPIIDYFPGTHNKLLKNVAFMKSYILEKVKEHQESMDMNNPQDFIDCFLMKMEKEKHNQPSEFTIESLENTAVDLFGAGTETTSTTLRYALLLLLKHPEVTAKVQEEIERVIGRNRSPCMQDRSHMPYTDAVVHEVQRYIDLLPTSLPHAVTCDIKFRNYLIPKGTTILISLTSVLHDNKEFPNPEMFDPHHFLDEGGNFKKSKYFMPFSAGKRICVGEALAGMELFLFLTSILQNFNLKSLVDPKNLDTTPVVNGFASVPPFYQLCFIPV

Broadly, the fraction unbound is free concentration divided by total concentration. Read a low fraction unbound as little free substance. The half-life is how long it takes for the measured level to halve. Higher therefore signals slow decline. As a reminder, the Cmax is the maximum level reached in the sampled fluid or tissue. What is called AUC is concentration integrated over time. As a reminder, the AUC(0-t) is exposure summed from dosing to a finite time, without extrapolation to infinity. A higher AUC(0-t) goes with high exposure. For orientation: Tmax means the time from dosing to the highest level. Usually inhibition stands for how much of the control response was suppressed. Read a high inhibition as strong suppression. Consider `O=C(Nc1ncc(C2(O)CCC2)s1)c1ccc(F)c(Cl)c1`, for which the fraction unbound in series [1] amounted to 0.047. In addition, the half-life in series [2] turned out to be 0.65 h. The Activity result was “Dose-dependent effect” in [3], “Non-Toxic” with HEK293 [14], “Non-Toxic” in the series on HEK293 [15] and “Dose-dependent effect” in series [20]. Besides, the fold change (FC) in series [4] was 2. For the same molecule, the peak concentration (Cmax) with Plasma [5] was found to be 7660 ng/mL; in the series on Plasma [6], 286 ng/mL. The molecule also had a Drug degradation in [7] of less than 5%. For the same molecule, the AUC in the series on Plasma [8] is 34291 ng·h/mL. For the same molecule, the AUC(0-t) at 24 h in series [9] is 51300 ng·h/mL. For the same molecule, in the series with Plasma [10], the Tmax worked out at 0.5 h. In addition, the t1/2 was 2.2 h in the series on Plasma [11], 3.4 h with Plasma [12] and greater than 2 h in the series with Liver. Moreover, the result (in the series with HEK293 [13]; in the series filed under Oryctolagus cuniculus; in the series with HEK293 [16]; in [19]) was inactive. For the same molecule, in series [17], the outcome was Active. For the same molecule, the inhibition at 10 µM against CYP2C9 and against CYP2D6 was less than 50% each time. Also, the “inhibition (INH)” value in series [18] is reported as “Not Active”.
